Compound activity as filed in PubChem BioAssay.
The list is not random: actives were taken first. Their share in the collection is about 5.6%.
MPTP block: blocks calcium-induced mitochondrial swelling | AID 602449 | hit rate 1.4% among 360,000 | isolated mouse mitochondria, Ca2+ swelling absorbance, 30 min | inhibition, % at 10 µM;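 active = inhibition of 50% or more, scaled per plate between neutral and stimulator controls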;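 note: 0% = DMSO wells given calcium and 100% = 1 mM EGTA wells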
UPR XBP1 act: adaptive UPR (XBP1) activation | CHO-XBP1 luciferase reporter, IRE1-XBP1 UPR activation, luminescence; percent of tunicamycin response, DMSO as zero | activation, % at 20 µM | hit rate 0.33% among 330,000;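 active = versus positive control, 20 µM dose yields 30% or more activation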;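 note: 100% = tunicamycin at 10 µg/mL and 0% = DMSO only wells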
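Material: CHO-XBP1 cells stably carrying IRE1-XBP1-driven luciferase reporter | Medium: F12 with 10% serum | Compound dosing: 20 µM single concentration, DMSO 1% | Incubation: Overnight seeding at 37 °C, 6 h compound treatment at 37 °C | Detection: Steady-Glo luminescence read | Read-out basis: % activation of reporter signal versus tunicamycin and DMSO controls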
CHOP inh: CHOP inhibition in unfolded protein response | AID 2732 | inhibition, % at 10 µM | hit rate 3.8% among 220,000 | CHO-K1 CHOP-promoter luciferase, tunicamycin-induced, 15-18 h;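 active = compounds that reduced the stress-induced luciferase reporter signal by more than about 70% of percent inhibition, limit read from the data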;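 note: 0% = tunicamycin plus vehicle and 100% = wells without tunicamycin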
aDG glyco up: increases alpha dystroglycan glycosylation; AID 624168; activation, % at 10 µM; Pro5-aDG cells, alpha-DG glycosylation AlphaScreen (IIH6); 0% Pro5, 100% B10-LARGE cell signal; hit rate 0.22% among 360,000;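 active = activation of at least 8% versus controls, or a plate z-score of at least 8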;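 note: Pro5 are CHO cells carrying HIG-tagged alpha-DG that lacks glycosylation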
UPR CHOP act: apoptotic UPR (CHOP) activation | CHO-CHOP luciferase reporter, luminescence; percent of tunicamycin response over DMSO baseline | activation, % at 10 µM | hit rate 0.34% among 330,000 | AID 449763;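 active = at 10 µM dose, activation of 40% or more, normalized to positive control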;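 note: 100% = tunicamycin at 10 µg/mL and 0% = DMSO alone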
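Assay system: CHO-CHOP cells, stable luciferase reporter of PERK-eIF2a-CHOP signalling / Buffer or medium: F12 plus 10% serum / Compound dosing: one dose, 10 µM in 0.5% DMSO / Times: 6 h compound treatment, 37 °C / Technique: luciferase luminescence / Read-out: % reporter activation, DMSO baseline versus tunicamycin full activation / Benchmarks: tunicamycin and DMSO controls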
NR3A LBD binder: modulators (binders) of human NR3A ligand-binding domain | hit rate 2.5% among 340,000 | Tm shift relative to glycine control, % at 25 µM | AID 1259313 | NR3A LBD differential scanning fluorimetry, Tm shift; 0% = protein alone, 100% = glycine-bound protein;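 active = melting temperature shift of at least 10% of the positive control shift, at one fixed dose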
Starred values were filed as active, the others as inactive; / = no result given.

SMILES | MPTP block | UPR XBP1 act | CHOP inh | aDG glyco up | UPR CHOP act | NR3A LBD binder
CCCOP(=O)(OCCC)c1c([N+](=O)[O-])cc(C(F)(F)F)cc1[N+](=O)[O-] | 3.2 | -4.8 | 45.0 | 0.5 | 2.8 | 11.0*
Cc1sc2nc(C(C)Nc3ccccc3N3CCOCC3)[nH]c(=O)c2c1C (stereo not given) | -0.1 | 1.9 | 74.7* | -0.5 | -0.8 | 0.2
OC1(c2cccc(C(F)(F)F)c2)CCN(c2ccc(-c3ccccc3)nn2)CC1 | 2.5 | -1.5 | 84.6* | 0.8 | 4.7 | -20.6
Cn1cnc(S(=O)(=O)Nc2ccc(Cl)c(C(F)(F)F)c2)c1 | 0.0 | -0.9 | / | -0.3 | 0.0 | 13.7*
Cc1ccc2c(C)c(C(=O)N3CCCC(C(N)=O)C3)oc2c1C (stereo not given) | -0.7 | 1.4 | / | 0.3 | 3.6 | -2.5
CC(OC(=O)CCCN=C1NS(=O)(=O)c2ccccc21)C(=O)Nc1ccccc1[N+](=O)[O-] (stereo not given) | -0.6 | 2.3 | / | -0.1 | -0.2 | -2.1
N#CC1=C(c2ccccc2)/C(=C/c2ccccc2)OC1=O | 3.4 | -16.9 | 108.4* | -0.6 | -8.4 | 27.3*
Clc1ccc(OCCSc2nnnn2C2CCCCC2)cc1 | -0.3 | 2.2 | 63.4 | -0.1 | 3.7 | 1.7
Cc1ccc(CCNC(=O)CCNS(=O)(=O)c2ccc3c(c2)oc(=O)n3C)cc1 | 1.0 | -1.0 | 34.5 | -0.2 | -1.1 | -0.1
O=C(CN1CCN(C(=O)c2ccco2)CC1)Nc1cc(C(F)(F)F)ccc1Cl | 1.6 | -3.7 | -0.3 | 0.8 | -1.3 | 14.2*
CCN(CC)c1ccc(Nc2nc(N3CCOCC3)c3ccccc3n2)cc1 | 28.8 | 1.6 | 73.8* | -0.3 | 6.0 | -4.0
O=C(N/N=C/c1ccoc1)c1cccc(OC(F)(F)C(F)F)c1 | 2.0 | 3.9 | / | -0.1 | 1.9 | -2.8
O=C(CCCOc1ccc(Cl)cc1Cl)N/N=C/c1cccc([N+](=O)[O-])c1 | 7.0 | 1.3 | 75.9* | 0.8 | -1.0 | 1.2
OC1(c2cccc(C(F)(F)F)c2)CCN(c2ncnc3c2[nH]c2ccccc23)CC1 | 20.8 | 1.6 | 71.1* | 2.4 | 2.8 | 3.4
COc1ccc(NC(C)C(=O)N/N=C/c2ccccc2OCc2ccc(Br)cc2)cc1 (stereo not given) | -5.4 | 0.5 | 28.2 | 0.5 | 9.9 | -2.5
O=C(Nc1ccccc1)c1ccc(-c2ccc(F)cc2)s1 | -2.0 | 0.9 | -9.2 | -0.7 | -1.7 | 21.6*
CCOc1ccc2[nH]c(C)cc(=O)c2c1 | -2.8 | -1.4 | -24.1 | -0.1 | -2.2 | -1.0
O=C(N/N=C/c1ccc2c(c1)OCO2)c1cc2ccccc2o1 | 0.1 | -1.5 | 12.4 | 0.0 | 4.0 | 0.5
N#Cc1cccc(-c2csc(C(O)c3ccco3)n2)c1 (stereo not given) | -1.4 | / | / | 0.5 | / | /
O=C(CSc1nnc(-c2ccncc2)n1Cc1ccco1)Nc1nc(-c2ccccc2)cs1 | -0.4 | -0.3 | 77.2* | 1.1 | 4.5 | 3.2
CC1CCN(CCCCOc2ccc(Cl)cc2)CC1 | -0.8 | -2.0 | / | -0.1 | 0.0 | -1.4
Cc1ccc(C(=O)NCC(=O)OC(C)C(=O)Nc2ccc(N(C)C)cc2)cc1C (stereo not given) | -0.1 | -1.6 | 10.1 | 0.2 | 1.3 | -0.2
CCOC(=O)C1(CCc2ccccc2)CCN(Cc2ccc(OC)cc2)CC1 | 0.2 | 0.5 | 12.9 | 0.5 | -0.9 | -1.5
CCOc1ccc(NC(=O)CCn2c(=O)[nH]c3ccsc3c2=O)cc1 | -1.7 | 2.5 | 14.6 | -0.2 | 0.3 | 19.4*
CCCS(=O)(=O)NC(=O)C1(C)CCCN(C(=O)c2ccco2)C1 (stereo not given) | -0.5 | / | / | -0.1 | / | /
SMILES | MPTP block | UPR XBP1 act | CHOP inh | aDG glyco up | UPR CHOP act | NR3A LBD binder
Cc1[nH]n(-c2ccc(Br)cc2)c(=O)c1/C=N/NC(=O)c1ccccc1 | 5.6 | 0.1 | / | 0.4 | 10.8 | -4.6
COc1ccc(C(=O)N2CCN(c3ncnc4c(-c5ccccc5)nsc34)CC2)cc1 | -0.6 | / | 41.2 | 0.4 | / | 1.1
CCOc1ccc(-c2nc(C#N)c(NCc3ccco3)o2)cc1 | 2.8 | 4.2 | 11.9 | -0.4 | 3.1 | -0.9
CCN(CC)C1CCN(c2nc3nonc3nc2NCCOC)C1 (stereo not given) | -0.6 | 1.7 | -1.8 | -0.3 | 0.7 | -0.1
COC(=O)CCCn1cc(CN(C)C2CN(Cc3cn(CCCC(=O)OC)nn3)S(=O)(=O)C2)nn1 (stereo not given) | -1.6 | / | / | 0.1 | / | /
O=C(O)C(CCc1ccccc1)(Cc1ccccc1)C(=O)O | 0.3 | / | / | -0.3 | / | -2.4
O=C(COC(=O)c1ccco1)Nc1ccc(Br)cc1 | 0.5 | 3.8 | 12.6 | -0.1 | -1.2 | 10.8*
COc1ccc(Nc2ncnc3c2cnn3-c2ccccc2)cc1OC | -1.7 | 3.4 | 19.0 | 1.4 | 4.4 | 0.4
CC(C)NC(=O)C1(C)CCCCN1Cc1ccc(OCc2ccccc2)cc1 (stereo not given) | 4.3 | / | / | 0.0 | / | /
O=C(CSc1nc2[nH]ncc2c(=O)[nH]1)Nc1ccccc1F | -1.2 | -0.8 | / | 0.0 | 1.9 | 14.1*
c1ccc(-c2nn3c(C4CCCCC4)nnc3s2)nc1 | -1.8 | -0.7 | -11.1 | -0.3 | 1.3 | -0.1
CCCOc1ccc(C(=O)N/N=C/c2c[nH]c3ccc(Br)cc23)cc1 | 2.1 | -4.3 | / | 0.0 | 0.8 | 37.4*
O=C1N=c2ccccc2=C1c1sc(=S)n(NC(=O)c2ccccc2)c1O | 22.8 | -1.5 | 94.2* | -0.1 | -0.7 | 30.9*
CCOc1cc(S(=O)(=O)n2cc(-c3ccc(F)cc3)c(N)n2)cc(OCC)c1OCC | -1.7 | -3.1 | 74.1* | 0.6 | -4.5 | -17.3
Cc1ccc(CN2CCN(/N=C/c3ccc(C(=O)O)cc3)CC2)cc1 | -0.1 | 0.1 | 15.1 | -0.4 | 1.0 | -5.5
O=[N+]([O-])c1ccc(NN=Cc2ccccc2O)nc1 | 7.9 | / | / | 0.4 | / | 25.6*
C/C(=N\NC(=O)COc1ccc(C(C)(C)C)cc1)c1ccc(-n2ccnc2)cc1 | 1.0 | -0.1 | 95.1* | 0.7 | 3.9 | -0.6
COc1cccc(-n2c(SCC(=O)N3CCCCC3)nc3c([nH]c4ccccc43)c2=O)c1 | 1.9 | 9.0 | 71.1* | -0.1 | 2.9 | 3.1
C=CCn1c(N)c(C(=O)Nc2ccccc2)c2nc3ccccc3nc21 | 4.8 | -0.5 | 63.6 | -0.2 | 2.3 | 12.9*
O=c1n(Cc2ccccc2F)c2ccccc2n1Cc1ccccc1F | -1.5 | -0.5 | 73.8* | -0.2 | 0.4 | -4.3
CCC(C(=O)OCC(=O)NCc1ccc2c(c1)OCO2)c1ccccc1 (stereo not given) | -0.2 | -2.6 | / | 0.0 | -1.1 | -0.3
O=[N+]([O-])c1ccc(NN=Cc2ccc(O)cc2O)nc1 | 1.9 | / | / | 0.7 | / | 26.5*
